# Measurements reported in ChEMBL document CHEMBL4350973, “CF2H, a Functional Group-Dependent Hydrogen-Bond Donor: Is It a More or Less Lipophilic Bioisostere of OH, SH, and CH3?” (J Med Chem, 2019).
# What was measured:
# [1] = Octanol/water partition co-efficient, log P of compound by UV-spectrophotometry-based shake-flask method; format: physicochemical
# Summary of the method: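 Shake-flask partition between octanol and water, each pre-saturated with the other phase for at least 24 h. Compound dissolved at 10 mM in water-saturated octanol; water/octanol volume ratio set from preliminary runs according to polarity. Phases centrifuged 3000 rpm, 5 min. Diluted octanol phase read by UV absorbance at λmax, absorbance kept within 0.2-1. Water concentration obtained by difference; log P from the volume ratio. Triplicates.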
# [2] = Lipophilicity, log P of the compound; format: physicochemical; settings: octanol/water
# Summary of the method: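 Shake-flask partition between mutually pre-saturated octanol and water (at least 24 h pre-saturation). Compound dissolved at 10 mM in water-saturated octanol; water/octanol volume ratio set by preliminary runs according to polarity. Phases centrifuged 3000 rpm, 5 min; diluted octanol aliquot read by UV absorbance at λmax (range 0.2-1). Water concentration obtained by difference; log P from volume ratio; triplicates.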
SMILES,logP [1],logP [2]
O=[N+]([O-])c1ccc(C(F)F)cc1,2.12,
Cc1ccc(C)cc1 [P-XYLENE],3.08,
FC(F)c1ccc(Br)cc1,2.78,
COc1ccc(C(F)F)cc1,2.61,
Cc1ccc(C#N)cc1,2,
O=[N+]([O-])c1ccc(S(=O)(=O)C(F)F)cc1,1.7,
O=[N+]([O-])c1ccc([S+]([O-])C(F)F)cc1 (centres undefined),1.37,
O=C1c2ccccc2C(=O)N1C(F)F,1.53,
C[S+]([O-])c1ccc([N+](=O)[O-])cc1 (centres undefined),0.49,
Cc1ccc(C(F)F)cc1,2.94,
CN1C(=O)c2ccccc2C1=O,1.33,
N#Cc1ccc(C(F)F)cc1,1.75,
Cc1ccc(Br)cc1,2.91,
COc1ccc(C)cc1,2.67,
Cc1ccc([N+](=O)[O-])cc1 [4-NITROTOLUENE],2.35,
CS(=O)(=O)c1ccc([N+](=O)[O-])cc1,0.61,
O=C(OC(F)F)c1ccccc1,2.66,
FC(F)c1ccccc1,2.4,

# The remaining lines, values ahead:
logP [1],logP [2],SMILES
1.87,,O=S(=O)(CCc1ccccc1)C(F)F
2.95,,CSCCc1ccccc1
1.42,,[O-][S+](CCc1ccccc1)C(F)F (centres undefined)
0.82,,CS(=O)(=O)CCc1ccccc1
3.02,,FC(F)CCc1ccccc1
2.27,,COC(=O)c1ccccc1 [METHYL BENZOATE]
,3.7,CCCc1ccccc1
2.23,,COCCc1ccccc1
0.63,,C[S+]([O-])CCc1ccccc1 (centres undefined)
3.16,,FC(F)OCCc1ccccc1
3.16,,FC(F)SCCc1ccccc1
